Assay results as given in ChEMBL document CHEMBL3739264, “Synthesis and bio-evaluation of novel quinolino-stilbene derivatives as potential anticancer agents” (Bioorg Med Chem, 2015).
pIC50: −log10 of the molar value. Active and inactive are the calls of the source. The calls are words filed in the database; no cut-off is given here.

What was measured:
MDA-MB-231 [1] = experiment: Cell cycle arrest in human MDA-MB-231 cells assessed as accumulation at sub-G1 phase at 6 uM after 12 hrs by flow cytometry analysis relative to control; type: functional
How it was run: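 Cells seeded overnight at about 1 × 10^6 per plate, treated next morning, and harvested at set times. Fixed in 75% ethanol at -20°C for 12-24 h, then stained 1 h in PBS with 0.3% NP-40, 100 µg/ml RNase A and 100 µg/ml propidium iodide. Phase distribution read from DNA content by flow cytometry against sham-treated cells.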

[2] = Antiproliferative activity against human 184B5 cells after 72 hrs by SRB assay; type: cell-based; conditions: 184B5, 72 h
How it was run: (§1)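 Cells seeded at 4,000-5,000/well for 16 h, then exposed 72 h to serial dilutions of compound in DMSO; sham DMSO as 100% and TCA-treated wells as 0%. Fixed in 10% TCA at 4°C for 1 h, stained with 0.4% SRB for 30 min, dye solubilised in 10 mmol Tris pH 10.5, read at 540 nm. IC50 from sigmoidal dose-response curves; two biological replicates, four technical each.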

Tubulin (Homo sapiens) = Tubulin (Homo sapiens) (UniProt P68371+Q9H4B7+P0DPH7+P68366+Q13509+Q71U36+P04350+Q3ZCM7+P07437+P68363+Q9BQE3+Q6PEY2+Q13885+Q9BVA1+Q9BUF5); experiment: Inhibition of tubulin (unknown origin) polymerization at 6 to 12 uM measured every 1 min for 1 hr by automated plate reader analysis; type: protein-complex assay
How it was run: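 Cell-free assay: 4 mg/ml tubulin in 80 mM PIPES, 2 mM MgCl2, 0.5 mM EGTA, 1 mM GTP, 10% glycerol, pH 6.9, added to wells with ligand pre-warmed 2-3 min at 37°C. A340 read every min for 1 h.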

HeLa [3] = experiment: Cell cycle arrest in human HeLa cells assessed as accumulation at S phase at 6 uM after 72 hrs by flow cytometry analysis relative to control; type: functional
How it was run: (§2)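 About 1 × 10^6 cells per plate seeded overnight, then treated with compound and harvested at set times. Cells fixed in 75% ethanol at -20°C for 12-24 h and stained 1 h with 100 µg/ml PI, 100 µg/ml RNase A and 0.3% NP-40 in PBS. DNA content measured by flow cytometry; phase fractions compared with sham-treated cells.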

HeLa [4] = experiment: Cell cycle arrest in human HeLa cells assessed as accumulation at G2/M phase at 6 uM after 48 hrs by flow cytometry analysis relative to control; type: functional; how it was run: as §2
HeLa [5] = experiment: Cell cycle arrest in human HeLa cells assessed as accumulation at sub-G1 phase at 6 uM after 48 hrs by flow cytometry analysis relative to control; type: functional; how it was run: as §2
MDA-MB-231 [6] = experiment: Cell cycle arrest in human MDA-MB-231 cells assessed as accumulation at S phase at 6 uM after 48 hrs by flow cytometry analysis relative to control; type: functional; how it was run: as §2
MDA-MB-231 [7] = experiment: Antiproliferative activity against human MDA-MB-231 cells after 72 hrs by SRB assay; type: functional, cell-based; conditions: MDA-MB-231, 72 h; how it was run: as §1
MDA-MB-231 [8] = experiment: Cell cycle arrest in human MDA-MB-231 cells assessed as accumulation at G0-G1 phase at 6 uM after 48 hrs by flow cytometry analysis relative to control; type: functional; how it was run: as §2
HeLa [9] = experiment: Induction of mitosis arrest in human HeLa cells assessed as condensation of chromosome at 6 uM after 12 hrs using DAPI staining by immunofluorescence microscopic analysis; type: functional, cell-based
How it was run: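 HeLa cells on coverslips treated 12 h, fixed in ice-cold methanol at -20°C. Stained with anti-α-tubulin and anti-lamin A (primary 1:200 overnight at 4°C, fluorescent secondary 1 h) and DAPI for DNA. Mitotic morphology scored by fluorescence microscopy.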

[10] = Cell cycle arrest in human MCF10A cells assessed as accumulation at S phase at 6 uM after 12 hrs by flow cytometry analysis relative to control; type: functional, cell-based; conditions: MCF-10A; how it was run: as §2
MDA-MB-231 [11] = experiment: Cell cycle arrest in human MDA-MB-231 cells assessed as accumulation at S phase at 6 uM after 24 hrs by flow cytometry analysis relative to control; type: functional; how it was run: as §2
[12] = Cell cycle arrest in human MCF10A cells assessed as accumulation at sub-G1 phase at 6 uM after 24 hrs by flow cytometry analysis relative to control; type: functional, cell-based; conditions: MCF-10A; how it was run: as §2
HeLa [13] = experiment: Cell cycle arrest in human HeLa cells assessed as accumulation at sub-G1 phase at 6 uM after 24 hrs by flow cytometry analysis relative to control; type: functional; how it was run: as §2
[14] = Cell cycle arrest in human MCF10A cells assessed as accumulation at G0-G1 phase at 6 uM after 48 hrs by flow cytometry analysis relative to control; type: functional, cell-based; conditions: MCF-10A; how it was run: as §2
HeLa [15] = experiment: Cell cycle arrest in human HeLa cells assessed as accumulation at sub-G1 phase at 6 uM after 12 hrs by flow cytometry analysis relative to control; type: functional; how it was run: as §2
[16] = Cell cycle arrest in human MCF10A cells assessed as accumulation at sub-G1 phase at 6 uM after 48 hrs by flow cytometry analysis relative to control; type: functional, cell-based; conditions: MCF-10A; how it was run: as §2
MDA-MB-468 = experiment: Antiproliferative activity against human MDA-MB-468 cells after 72 hrs by SRB assay; type: functional, cell-based; conditions: MDA-MB-468, 72 h; how it was run: as §1
HeLa [17] = experiment: Cell cycle arrest in human HeLa cells assessed as accumulation at G0-G1 phase at 6 uM after 48 hrs by flow cytometry analysis relative to control; type: functional; how it was run: as §2
[18] = Cell cycle arrest in human MCF10A cells assessed as accumulation at G0-G1 phase at 6 uM after 24 hrs by flow cytometry analysis relative to control; type: functional, cell-based; conditions: MCF-10A; how it was run: as §2
MDA-MB-231 [19] = experiment: Cell cycle arrest in human MDA-MB-231 cells assessed as accumulation at G2/M phase at 6 uM after 48 hrs by flow cytometry analysis relative to control; type: functional; how it was run: as §2
[20] = Cell cycle arrest in human MCF10A cells assessed as accumulation at G2/M phase at 6 uM after 72 hrs by flow cytometry analysis relative to control; type: functional, cell-based; conditions: MCF-10A; how it was run: as §2
HeLa [21] = experiment: Increase of cyclin-B level in human HeLa cells at 6 uM after 48 hrs by Western blot analysis; type: functional, cell-based
How it was run: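 HeLa cells were sham-treated or given 6 µM and collected at set times. Lysed on ice in Tris pH 7.4/NaCl/EDTA/1% Triton X-100 with PMSF and protease inhibitors. 30-40 µg protein run on 8 or 10% gels, blotted to PVDF, probed overnight at 4°C and detected by ECL. Band levels normalized to GAPDH.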

MDA-MB-231 [22] = experiment: Cell cycle arrest in human MDA-MB-231 cells assessed as accumulation at G2/M phase at 6 uM after 12 hrs by flow cytometry analysis relative to control; type: functional; how it was run: as §2
HeLa [23] = experiment: Cell cycle arrest in human HeLa cells assessed as accumulation at G2/M phase at 6 uM after 72 hrs by flow cytometry analysis relative to control; type: functional; how it was run: as §2
HeLa [24] = experiment: Cell cycle arrest in human HeLa cells assessed as accumulation at S phase at 6 uM after 48 hrs by flow cytometry analysis relative to control; type: functional; how it was run: as §2
MDA-MB-231 [25] = experiment: Cell cycle arrest in human MDA-MB-231 cells assessed as accumulation at G2/M phase at 6 uM after 24 hrs by flow cytometry analysis relative to control; type: functional; how it was run: as §2
[26] = Cell cycle arrest in human MCF10A cells assessed as accumulation at G0-G1 phase at 6 uM after 12 hrs by flow cytometry analysis relative to control; type: functional, cell-based; conditions: MCF-10A; how it was run: as §2
HeLa [27] = experiment: Cell cycle arrest in human HeLa cells assessed as accumulation at G2/M phase at 6 uM after 12 hrs by flow cytometry analysis relative to control; type: functional; how it was run: as §2

inhibition (Tubulin (Homo sapiens)): Active
pIC50 (MDA-MB-231 [7]): 5.43
pIC50 (MDA-MB-468): 5.43
Structure (SMILES): FC(F)(F)c1cccc(/C=C\c2cc3ccccc3nc2Cl)c1
Activity (MDA-MB-231 [1]): 8.5%
pIC50 [2]: 5.21
Activity (HeLa [3]): 17.7%
Activity (HeLa [4]): 23.9%
Activity (HeLa [5]): 40.6%
Activity (MDA-MB-231 [6]): 15.4%
Activity (MDA-MB-231 [8]): 36.3%
Activity (HeLa [9]): Active
Activity [10]: 52.9%
Activity (MDA-MB-231 [11]): 10.8%
Activity [12]: 7.3%
Activity (HeLa [13]): 17.8%
Activity [14]: 63.6%
Activity (HeLa [15]): 3.6%
Activity [16]: 12.9%
Activity (HeLa [17]): 20.8%
Activity [18]: 49.2%
Activity (MDA-MB-231 [19]): 18.6%
Activity [20]: 4.9%
Activity (HeLa [21]): Active
Activity (MDA-MB-231 [22]): 47.4%
Activity (HeLa [23]): 12.1%
Activity (HeLa [24]): 12.9%
Activity (MDA-MB-231 [25]): 38.3%
Activity [26]: 31.3%
Activity (HeLa [27]): 78.9%
